# Screens from PubChem.
# Most compounds without a hit are left out; they make up all but 2.6% or so of the library.
# ABCB6 inh 2 = inhibitors of human ABC transporter ABCB6; Q9NP58; K562-ABCB6 porphyrin accumulation, flow cytometry, 1 h; stronger effect = lower value; fluorescence ratio to DMSO, % at 10 µM; 360,000 compounds, 0.19% hits; AID 602162;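 active = fluorescence ratio to DMSO below 75%, the collection mean minus 3 SD; inconclusive = too few cells collected in the well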;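 note: signal is porphyrin accumulated inside mitochondria; lower ratio means ABCB6 inhibition with less porphyrin fluorescence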
# Target sequence (Q9NP58 whole entry, looked up): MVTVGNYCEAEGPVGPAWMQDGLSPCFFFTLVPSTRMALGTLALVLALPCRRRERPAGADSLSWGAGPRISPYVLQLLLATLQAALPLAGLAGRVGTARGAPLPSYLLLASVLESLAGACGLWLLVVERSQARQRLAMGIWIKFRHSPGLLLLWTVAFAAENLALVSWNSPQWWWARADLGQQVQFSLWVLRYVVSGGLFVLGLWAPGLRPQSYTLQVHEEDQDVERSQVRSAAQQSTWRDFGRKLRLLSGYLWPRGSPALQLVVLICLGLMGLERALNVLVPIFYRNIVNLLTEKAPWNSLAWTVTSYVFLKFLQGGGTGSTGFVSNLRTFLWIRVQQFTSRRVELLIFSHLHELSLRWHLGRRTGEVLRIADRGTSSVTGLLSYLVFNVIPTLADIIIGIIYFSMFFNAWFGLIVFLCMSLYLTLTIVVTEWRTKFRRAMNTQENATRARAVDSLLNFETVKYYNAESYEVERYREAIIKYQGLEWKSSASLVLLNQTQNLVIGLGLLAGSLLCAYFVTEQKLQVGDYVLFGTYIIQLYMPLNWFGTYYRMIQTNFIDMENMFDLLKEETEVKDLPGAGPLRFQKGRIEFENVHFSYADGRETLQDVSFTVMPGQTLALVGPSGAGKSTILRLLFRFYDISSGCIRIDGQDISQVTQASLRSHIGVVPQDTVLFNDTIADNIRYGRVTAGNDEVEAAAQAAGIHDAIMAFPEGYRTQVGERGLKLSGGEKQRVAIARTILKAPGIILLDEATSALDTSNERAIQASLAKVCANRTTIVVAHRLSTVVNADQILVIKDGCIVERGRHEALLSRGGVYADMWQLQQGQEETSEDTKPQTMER
# MC4R ag barr = human MC4R agonism via beta-arrestin | P32245 | U2OS MC4R beta-arrestin complementation, luminescence; percent of melanotan II response, DMSO zero | activation, % at 8.9 µM | 360,000 compounds, 0.98% hits | AID 540308;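 active = activation above a per-plate cutoff, the mean activation of sample wells on that plate plus 3 SD, cut at about 8% in these data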
# hiPSC survival = enhancers of human iPSC single-cell survival; hiPSC single-cell survival, ATPlite luminescence; 100% = ROCK inhibitor wells, 0% = DMSO; survival enhancement, % at 20 µM; 360,000 compounds, 0.044% hits; in the data active = survival enhancement above about 18%;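 note: cells exposed to compounds for 16 hours before the ATP read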
# Exocytosis inh = blocks lytic granule exocytosis; TALL-104 LAMP-1 surface exposure, flow cytometry; cells stimulated with thapsigargin and PMA; inhibition, % at 10 µM; 360,000 compounds, 0.66% hits; AID 651702;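 active = inhibition above about 55%, limit read from the data; inconclusive = no clear call, values can overlap the other calls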
# Tb MetRS inh = Trypanosoma brucei MetRS inhibition. purified T. brucei MetRS, ATP depletion, Kinase-Glo luminescence. inhibition, % at 11.9 µM. 360,000 compounds, 0.4% hits. AID 624268;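 active = inhibition above a per-plate cutoff of the control wells' mean inhibition plus 3 SD, cut at about 5.5% in these data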
#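 assay system = parasite MetRS enzyme | timing = 15 min preincubation, 2 h reaction, all 25 °C | evaluation = percent inhibition relative to median high and low control wells | medium = HEPES buffer containing pyrophosphatase, BSA, spermine, DTT | compound = single dose, 11.9 µM final nominal, 0.9% final DMSO | detection = Kinase-Glo luminescence, ATP depletion format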
# MC4R antagonist = antagonists of human melanocortin 4 receptor (MC4R); 360,000 compounds, 0.48% hits; AID 540295; P32245; MC4R-expressing cells, MTII-stimulated cAMP, LANCE TR-FRET; inhibition, % at 6.5 µM;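 active = inhibition above its plate's cutoff, the mean of tested wells on that plate plus 3 SD, cut at about 29% in these data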
#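 Assay system: human MC4R-expressing U2OS cells; reagent: Melanotan II stimulation of cells; dosing: 6.5 µM single dose; timing: compound 30 min, challenge 1 h, detection 1 h; signal: TR-FRET cAMP assay; replicates: one well per compound, no replicates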
# MC4R barr conf = human MC4R beta-arrestin agonism confirmation; shares compounds with MC4R ag barr; activation, % at 8.9 µM; 2,400 compounds, 31% hits; AID 602192; U2OS MC4R beta-arrestin recruitment, luminescence; scaled DMSO 0%, Melanotan II 100%;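 active = mean activation across replicates above the hit cutoff set in the earlier primary screen, cut at about 8% in these data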
# MOR-DOR barr ag = activates mu-delta opioid heterodimer, MC4R agonist counter-screen; shares compounds with MC4R ag barr; AID 602194; 2,400 compounds, 5.8% hits; U2OS PathHunter beta-arrestin, beta-gal luminescence; percent of deltorphin B response, DMSO zero; activation, % at 9.2 µM;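 active = mean activation across replicates exceeds the hit threshold derived in the earlier primary screen, cut at about 18% in these data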
# A number is an active result; n = inactive; u = inconclusive; x = no result shown; ! = a repeat was not active.
SMILES,ABCB6 inh 2,MC4R ag barr,hiPSC survival,Exocytosis inh,Tb MetRS inh,MC4R antagonist,MC4R barr conf,MOR-DOR barr ag
Cc1cc(C)c(OCC(=O)Nc2ccc(NC(=O)c3ccco3)cc2)c([N+](=O)[O-])c1,n,13,n,n,n,n,n,n
CC(OC(=O)c1ccc(-c2ccc(O)cc2)cc1)C(=O)NC1CCCCC1C (stereo unspecified),n,n,n,n,n,n,x,x
COc1ccc(OC)c(S(=O)(=O)NCCOC23CC4CC(CC(C4)C2)C3)c1,n,n,n,n,n,n,x,x
COc1ccc(-c2cc(NC=O)c3ncc(-c4ccc(C(C)=O)cc4)n3c2)cc1OC,n,11,n,n,n,n,9.0,n
CCCCCCCCCCOC(=O)Cn1c(COc2ccc(OC)cc2)[n+](C)c2ccccc21,n,34.7,n,64.9,n,n,18.7,23.9!
Clc1ccc(/C=N/NC2=Nc3cccc4cccc2c34)cc1,n,15.9,n,n,n,n,22.2,n
Cc1ccc(C)c(N2CCN(C(=O)COc3cc(=O)n(C)c4ccccc34)CC2)c1,n,n,n,n,n,n,x,x
CC(=O)Nc1cc(-c2ccc(N)cc2)cn2c(-c3cccc(C(F)(F)F)c3)cnc12,n,11.2,n,n,n,n,12.4,n
Cc1ccc(OCc2ccc(C(=O)Nc3nccs3)o2)cc1,n,15.1,n,n,n,n,n,n
CC(=O)Nc1cc(-c2ccc(C(=O)NC3CC3)cc2)cn2c(-c3cccc(C(F)(F)F)c3)cnc12,n,11,n,n,n,n,20,n
O=C(O)CCCCCN1C(=O)/C(=C\c2cn(-c3ccccc3)nc2-c2cccs2)SC1=S,n,26,n,n,n,n,10.0,n
C(=N\NC1=Nc2cccc3cccc1c23)/c1ccccc1,n,13.7,n,n,n,n,n,n
Cn1c(=O)cc(OCCCC(=O)Nc2ccccn2)c2ccccc21,n,n,n,n,n,n,x,x
COc1ccccc1CNC(=O)Nc1nc(C(N)Cc2ccc(Cl)cc2)cs1 (stereo unspecified),n,25.5,n,n,n,n,40.2,23.4
Cc1ccc(C2CC(c3cccs3)=NN2C(=O)CCl)cc1 (stereo unspecified),n,10,n,n,n,n,n,27
COc1ccc(CNC(=O)COC(=O)c2cc3ccccc3cc2O)cc1OC,n,14,n,n,n,n,n,n
CC(=O)Nc1cc(-c2cccc(C(=O)N(C)C)c2)cn2c(-c3cccc(C(F)(F)F)c3)cnc12,n,n,n,n,n,n,x,x
CC1=CC2=C(C=O)C(=O)C(C)(O)C(O)C2=CO1 (stereo unspecified),n,n,n,n,n,n,x,x
O=C(c1ccccc1NS(=O)(=O)c1cccc(C(F)(F)F)c1)N1CCc2ccccc21,n,10.2,n,n,n,n,n,n
NC(Cc1ccc(C(F)(F)F)cc1)c1csc(Nc2ccc(C(=O)c3ccccc3)cc2)n1 (stereo unspecified),n,12.7,n,n,n,n,14.3,n
CCOC(=O)/C(=N\Nc1ccc(Br)cc1)N1CCN(c2ccccc2OC)CC1,n,n,n,n,n,n,x,x
O=C(CSc1ccccc1)Nc1nnc(COc2ccc(Cl)cc2)s1,n,18.0,n,n,n,n,n,n
COc1ccc(-c2nn(-c3ccccc3)cc2/C=C2/SC(=S)N(CCC(=O)O)C2=O)cc1,n,n,n,u,n,n,x,x
COc1ccccc1CNC(=O)C(=O)NCC1CCCN1S(=O)(=O)c1cc(C)ccc1C (stereo unspecified),n,n,n,n,n,n,x,x
COC(=O)CN1C(=S)N(c2ccc(OC)cc2)C(=O)C1CC(=O)Nc1ccc(F)cc1 (stereo unspecified),n,n,n,n,n,n,x,x
